ChEMBL document CHEMBL4699546, “Synthesis and structure-activity relationships for tetrahydroisoquinoline-based inhibitors of Mycobacterium tuberculosis” (Bioorg Med Chem, 2020)
≈ marks a conversion by molar mass, not a printed value.

Legend:
[1] = system: ATP synthase (human vs Mycobacterium smegmatis); assay: Selectivity index, ratio of IC50 for human ATPsynthase to IC50 for Mycobacterium smegmatis ATPsynthase; assay type: toxicity; settings: read-out: Ratio IC50
[2] = Inhibition of human ATPsynthase
[3] = Metabolic stability in mouse liver microsomes assessed as intrinsic clearance; assay type: ADME, Microsome
[4] = Metabolic stability in human liver microsomes assessed as intrinsic clearance; assay type: ADME, Microsome
[5] = Inhibition of Mycobacterium smegmatis ATPsynthase; design: species or system Mycolicibacterium smegmatis
[6] = system: Mycobacterium tuberculosis; assay: Antimycobacterial activity against Mycobacterium tuberculosis H37Rv ATCC 27294 assessed as reduction in bacterial growth incubated for 10 days in under anaerobic condition by luminometric assay; assay type: functional; settings: H37Rv ATCC 27294, 240 h, time 10 day
In short: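 Growth inhibition of M.tb H37Rv under non-replicating conditions (LORA), reported as minimum inhibitory concentration in µg/mL; tested at the Institute for Tuberculosis Research, University of Illinois at Chicago.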

[7] = system: Vero; assay: Cytotoxicity against African green monkey Vero cells assessed as reduction in cell viability incubated for 72 hrs by MTS-PMS assay; assay type: cell-based; settings: Chlorocebus sabaeus
In short: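 Mammalian cytotoxicity measured in Vero (green monkey kidney epithelial) cells; value reported as IC50 in µg/mL.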

[8] = system: Mycobacterium tuberculosis; assay: Antimycobacterial activity against Mycobacterium tuberculosis H37Rv ATCC 27294 assessed as reduction in bacterial growth incubated for 4 days under aerobic condition by alamar blue based fluorescence assay; assay type: functional; settings: H37Rv ATCC 27294, 96 h, time 4 day
In short: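 Replicating aerobic culture of M.tb H37Rv, MABA read-out; value is the minimum inhibitory concentration in µg/mL; assay run at the Institute for Tuberculosis Research, University of Illinois at Chicago.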

| Structure (SMILES) | selectivity ratio [1] | IC50 [2] | CLH [3] | CLH [4] | IC50 [5] | MIC90 [6] | IC50 [7] | MIC90 [8] |
| --- | --- | --- | --- | --- | --- | --- | --- | --- |
| CN1CCN(c2cccc3c2CN(Cc2ccc(-c4ccc(Cl)cc4)cn2)CC3)CC1 | > 70 | > 500 µg/mL | 238 µL/min/kg | 121 µL/min/kg | 7.2 µg/mL (≈ 16.6 µM) | – | – | – |
| Cc1cc(Cl)ccc1-c1ccc(NC(=O)N2CCc3c(F)ccc(N4CCN(C)CC4)c3C2)nc1 | – | 17 µg/mL (≈ 34.4 µM) | 65 µL/min/kg | 50 µL/min/kg | 1.8 µg/mL (≈ 3.64 µM) | – | – | – |
| Cc1cc(Cl)ccc1-c1ccc(CN2CCc3c(C)ccc(N4CCN(C)CC4)c3C2)nc1 | – | – | 239 µL/min/kg | 92 µL/min/kg | – | 5.2 µg/mL (≈ 11.3 µM) | 14 µg/mL (≈ 30.4 µM) | 0.79 µg/mL (≈ 1.71 µM) |
| COc1ccc(N2CCN(C)CC2)c2c1CCN(Cc1ccc(-c3ccc(Cl)cc3C)cn1)C2 | – | – | – | – | – | 6.1 µg/mL (≈ 12.8 µM) | 12 µg/mL (≈ 25.2 µM) | 1.8 µg/mL (≈ 3.77 µM) |
| CN1CCN(c2cccc3c2CN(C(=O)Nc2ccc(-c4ccc(OC(F)(F)F)cc4)cn2)CC3)CC1 | > 80 | > 500 µg/mL | – | – | 6.2 µg/mL (≈ 12.1 µM) | – | – | – |
| Cc1cc(Cl)ccc1-c1ccc(N2CCc3c(C)ccc(N4CCN(C)CC4)c3C2)nc1 | – | 23 µg/mL (≈ 51.5 µM) | 35 µL/min/kg | 22 µL/min/kg | 5.5 µg/mL (≈ 12.3 µM) | 2.4 µg/mL (≈ 5.37 µM) | 22 µg/mL (≈ 49.2 µM) | 1.9 µg/mL (≈ 4.25 µM) |
| Cc1ccc(N2CCN(C)CC2)c2c1CCN(C(=O)N1CCC(Oc3ccccc3C(F)(F)F)CC1)C2 | – | 48 µg/mL (≈ 92.9 µM) | – | – | 6.2 µg/mL (≈ 12 µM) | – | – | – |
| Cc1ccc(N2CCN(C)CC2)c2c1CCN(C(=O)N1CCC(Oc3ccc(OC(F)(F)F)cc3)CC1)C2 | – | – | 40 µL/min/kg | 48 µL/min/kg | – | – | – | – |
| CCc1ccc(N2CCN(C)CC2)c2c1CCN(C(=O)Nc1ccc(-c3ccc(C(F)(F)F)cc3)cn1)C2 | – | 7.2 µg/mL (≈ 13.8 µM) | 810 µL/min/kg | 107 µL/min/kg | 2.2 µg/mL (≈ 4.2 µM) | – | – | – |
| COc1ccc(N2CCN(C)CC2)c2c1CCN(C(=O)Nc1ccc(-c3ccc(Cl)cc3Cl)cn1)C2 | – | 27 µg/mL (≈ 51.3 µM) | 584 µL/min/kg | 48 µL/min/kg | 3 µg/mL (≈ 5.7 µM) | – | – | – |
| COc1ccc(N2CCN(C)CC2)c2c1CCN(c1ccc(-c3cc(C(F)(F)F)cc(C(F)(F)F)c3)cn1)C2 | – | – | – | – | – | 12 µg/mL (≈ 21.8 µM) | 19 µg/mL (≈ 34.5 µM) | 7.9 µg/mL (≈ 14.3 µM) |
| COc1ccc(N2CCN(C)CC2)c2c1CCN(C(=O)Nc1ccc(-c3ccc(Cl)cc3C)cn1)C2 | – | 20 µg/mL (≈ 39.5 µM) | – | – | 6.3 µg/mL (≈ 12.4 µM) | – | – | – |
| Cc1ccc(N2CCN(C)CC2)c2c1CCN(c1ccc(-c3ccc(C(C)(C)C)cc3)cn1)C2 | – | – | 56 µL/min/kg | 41 µL/min/kg | – | 3.4 µg/mL (≈ 7.48 µM) | 18 µg/mL (≈ 39.6 µM) | 1.4 µg/mL (≈ 3.08 µM) |
| Cc1ccc(N2CCN(C)CC2)c2c1CCN(C(=O)Nc1ccc(-c3cc(C(F)(F)F)cc(C(F)(F)F)c3)cn1)C2 | – | 13 µg/mL (≈ 22.5 µM) | – | – | 14 µg/mL (≈ 24.2 µM) | – | – | – |
| COc1nc2ccc(Br)cc2cc1[C@@H](c1ccccc1)[C@@](O)(CCN(C)C)c1cccc2ccccc12 [BEDAQUILINE] | – | > 1000 µg/mL | – | – | – | – | – | – |
